Results from article PMC7993229 (Oncoimmunology, 2021).
Blank lines part the entries; values can stand above or below the compound they belong to.

Tests used:
[1] = system: human CD8+ T cells; assay: MF-766 and pembrolizumab combination in human CD8+ T cells; format: cell-based; conditions: for CD8+ T cell viability: Fig S2B
How it was run: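 CD8+ T cells were purified from frozen healthy-donor PBMCs and seeded at 1 × 10^5 cells/well in RPMI-1640 with 10% heat-inactivated FBS and 2 mM L-glutamine. Test compound was titrated from 3 µM in 3-fold steps ± PGE2 (10 nM), with pembrolizumab or human IgG4 isotype at 20 µg/mL. Cells were activated with anti-CD3/CD28 beads plus 100 U/mL IL-2 for 24 h at 37°C; IFN-γ was read by Meso Scale Discovery.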

[2] = system: bone marrow-derived dendritic cells (BMDCs); assay: Dendritic cell activation; format: cell-based, C57/BL6 mice; conditions: mouse BMDCs
How it was run: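 Bone marrow flushed from C57BL/6 femurs was cultured 6 days in RPMI with 20 ng/mL mouse GM-CSF and 20 ng/mL mouse IL-4 to give immature DCs. Cells were pretreated 1 h with test compound, then given 1 μg/mL LPS ± 0.037 μM PGE2 for 18 h. Supernatant TNF-α was read with a Meso Scale Discovery mouse panel.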

[3] = system: human monocyte-derived DCs; assay: Dendritic cell activation; format: cell-based
How it was run: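 Commercially sourced human dendritic cells were pretreated 1 h with test compound. They were then stimulated with 1 μg/mL LPS with or without 0.037 μM PGE2 for 18 h. TNF-α in the medium was quantified with a Meso Scale Discovery human pro-inflammatory panel.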

[4] = Pharmacokinetic parameters of MF-766 in mice; conditions: female, C57/B6, mouse, in vivo, po
[5] = system: CT26 tumors; assay: CT26 syngeneic tumor model efficacy study; format: in vivo, BALB/c mouse
How it was run: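 Female BALB/cAnN mice (6–8 weeks) received 0.5 × 10^6 CT26 cells s.c. in the lower right flank. Dosing began at a mean tumor volume of 100 mm3 (75–125). Test compound 30 mg/kg (10% Tween 80) or vehicle was given orally QDx21; anti-PD-1 or isotype was given 10 mg/kg i.p. Q4Dx4. Volume = 0.5 × L × W², followed 60 days. RTV and TGI (%) were calculated; n = 9–12; one-way ANOVA vs vehicle/isotype.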

[6] = system: EMT6 tumors; assay: EMT6 syngeneic tumor model efficacy study; format: in vivo, BALB/c mouse; conditions: MF-766 30 mpk
How it was run: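 EMT6 cells (0.5 × 10^6) were implanted s.c. in the right flank of female BALB/cAnN mice aged 6–8 weeks. Treatment started at a mean tumor volume of 100 mm3 (75–125). Test compound 30 mg/kg in 10% Tween 80 was dosed orally QDx28; anti-PD-1 10 mg/kg i.p. Q4Dx4. Tumor volume = 0.5 × L × W². Relative tumor volume and TGI (%) were derived vs control; n = 9–12; one-way ANOVA vs vehicle/isotype.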

[7] = system: Human NK cells; assay: Natural killer cell activation; format: cell-based
[8] = system: PGE2-induced MDSCs / autologous CD8+ T cells; assay: Suppressive myeloid cell and T-cell co-culture assay; format: cell-based, human; conditions: 1:4 ratio, anti-CD3/CD28 beads, vs DMSO control; MF-766 10, 1, 0.1, 0.01 μM
[9] = system: THP-1 cells; assay: THP-1 LPS-stimulated TNF-α assay; format: cell-based, human; conditions: 1 h pretreatment, 1 μg/mL LPS + PGE2
How it was run: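 THP-1 monocytes were preincubated 1 h with graded test compound concentrations. They were then stimulated with 1 μg/mL LPS, with or without 0.33 μM PGE2, for 18 h. Cells were centrifuged and TNF-α in the supernatant was quantified by Meso Scale Discovery.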

[10] = system: healthy human whole blood; assay: Ex vivo whole blood LPS-stimulated TNF-α assay; format: cell-based; conditions: 1 μg/mL LPS + PGE2
How it was run: (§1)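 Blood was collected in sodium heparin. Healthy-donor blood was used fresh on assay day; CRC patient blood was drawn 1 day before and shipped overnight. Samples were pretreated 1 h with test compound, then stimulated with 1 μg/mL LPS (final) ± 0.037 μM PGE2 for 18 h. After centrifugation, TNF-α in the supernatant was measured by Meso Scale Discovery.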

[11] = system: CRC patient blood; assay: Ex vivo whole blood LPS-stimulated TNF-α assay; format: cell-based, human; conditions: 1 μg/mL LPS + PGE2
How it was run: as §1

[12] = system: human primary tumor histoculture; assay: Human tumor histoculture; format: cell-based; conditions: histoculture system
How it was run: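 Tumor tissue was trimmed of fat, cut into ~400 µm slices and cultured at the air–liquid interface (37°C, 5% CO2) in DMEM with 10% FBS and penicillin/streptomycin. Slices were stimulated with 50 ng/mL anti-human CD3 plus test compound or DMSO for 48 h. IFN-γ, IL-2 and TNF-α were measured by Meso Scale Discovery and expressed as fold change vs DMSO (mean ± S.E.M, n = 8).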

[13] = system: CT26 tumors; assay: Flow cytometry of immune infiltrates in CT26 tumors; format: in vivo, mouse
How it was run: (§2)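 Mice bearing 100 mm3 tumors were dosed as in the efficacy schedule, and tumors were harvested on day 8. Tumors were weighed, enzymatically dissociated and filtered (70 µm). Then 2–3 million cells were stained with fixable viability dye, Fc-blocked 10 min on ice and surface-stained 30 min on ice. Populations were gated within viable CD45+ singlets (NK CD3−CD335+CD49b+; gMDSC CD11b+Ly6G+; macrophages; DCs) and reported as % CD45+ and cells/mg tumor; n = 9–10.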

[14] = system: EMT6 tumors; assay: Flow cytometry of immune infiltrates in EMT6 tumors; format: in vivo, mouse; conditions: EMT6, single-agent treatment
How it was run: as §2

[15] = rat AIA model; cited from earlier work
[16] = system: primary tumor digests; assay: Anti-CD3-stimulated primary tumor digest culture; format: cell-based, human; conditions: without PGE2 spike
How it was run: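 Cells were plated at 0.1 × 10^6/well, from four donors, and cultured 48 h. IFN-γ and TNF-α in supernatants were read on a Meso Scale Discovery platform; technical-replicate means were taken per donor.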

[17] = first-in-human clinical study; cited from earlier work

Compound: CCCCC[C@H](O)/C=C/[C@H]1[C@H](O)CC(=O)[C@@H]1C/C=C\CCCC(=O)O [PGE2, Prostaglandin E2, reference compound]
CD8+ T cell viability [1]: Neither PGE2 nor MF-766 addition affected | suppression of TNF-α production ([2]; compared to LPS alone): ~ 30% | suppression of TNF-α production ([3]; compared to LPS alone): ~ 30%

AUC(0-t) ([4]; 30 mg/kg): 57.5 ± 10.8 µM·h | Cmax ([4]; 30 mg/kg): 15 ± 4.37 µM | Tmax ([4]; 30 mg/kg): 30 min | AUC(0-t) ([4]; 100 mg/kg): 255 ± 97.3 µM·h | Cmax ([4]; 100 mg/kg): 24.1 ± 6.01 µM | Tmax ([4]; 100 mg/kg): 30 min
Compound: O=C(O)c1ccc(C2(NC(=O)c3cccc4ccn(Cc5ccc(C(F)(F)F)cc5)c34)CC2)cc1 [MF-766, 4-[1-[([1-[4-(trifluoromethyl)benzyl]-1H-indol-7-yl]carbonyl)amino]cyclopropyl]be nzoic acid]
tumor progression on monotherapy ([5]; MF-766 30 mpk monotherapy): all tumors progressed | tumor volume reduction ([5]; compared to vehicle/isotype treated group, MF-766 30 mpk, muDX400 10 mpk): 49% | single-agent activity [6]: did not show single-agent activity | reversal of PGE2-suppressed IFN-γ secretion ([7]; 1 h pretreatment, 50 ng/mL IL-2 ± PGE2 overnight): reversed by pretreatment with MF-766 in a dose-dependent manner | NK cell viability ([7]; conditions of Figure 2b (Fig S2A)): not affected | reversal of MDSC/PGE2 suppression of IFN-γ release from CD8+ T cells [8]: reversed by MF-766 in a dose-dependent manner | CD8+ T cell viability [1]: Neither PGE2 nor MF-766 addition affected | reversal of PGE2-mediated inhibition of IFN-γ production ([1]; PGE2 10 nM, anti-CD3/CD28 beads, 24 hours, MF-766 alone): reversed PGE2-mediated inhibition of IFN-γ production | reversal of PGE2-decreased LPS-stimulated TNF-α production [9]: fully reversed | reversal of PGE2 suppression of LPS-stimulated TNF-α production [10]: partially reversed | restoration of PGE2-suppressed TNF-α production [11]: partially restored | restoration of PGE2-suppressed TNF-α production ([2]; 1 μg/mL LPS + PGE2): fully restored | restoration of PGE2-suppressed TNF-α production ([3]; 1 μg/mL LPS + PGE2): fully restored | anti-CD3–stimulated IFN-γ, IL-2, and TNF-α secretion [12]: increase | MHCII high/low macrophage ratio ([13]; CT26): increased | NK cells, percentage in CD45+ fraction and absolute number per mg tumor ([13]; CT26, D8): significantly enriched | CD3+ T cells, frequency of CD45+ cells and absolute numbers in the tumor ([13]; CT26, D8, primarily CD8+ T cells, not CD4+): significant enrichment | absolute numbers of tumor-infiltrating CD45+ leukocytes per mg tumor ([13]; CT26, D8 post-therapy): significantly increased | CD8+ DCs ([13]; CT26, single-agent treatment): remarkable increase | CT26 tumor weight ([13]; day 8, difference did not reach statistical significance): trend toward reduction in size | CD8+ or NK cell infiltration into tumors [14]: did not significantly increase | percentage of gMDSCs ([14]; absolute numbers per mg not significant): significantly decreased | potency compared to other COX-2 inhibitors, including celecoxib and MF-tricyclic [15]: greater than 200 fold

Compound: pembrolizumab: humanized monoclonal immunoglobulin (Ig)G4 antibody against PD-1
IFN-γ and TNF-α secretion [16]: enhanced

Compound: C[C@H](NC(=O)c1c(C(F)F)nn(C)c1Oc1cccc(C(F)(F)F)c1)c1ccc(C(=O)O)cc1 [E-7046]
tolerability [17]: well tolerated
